Measured values from ChEMBL document CHEMBL4354804, “Discovery of a New Isoxazole-3-hydroxamate-Based Histone Deacetylase 6 Inhibitor SS-208 with Antitumor Activity in Syngeneic Melanoma Mouse Models” (J Med Chem, 2019).
Activity calls are given as the source filed them. The calls are words filed in the database; no cut-off is given here.

Legend:
[1] = Mutagenicity in Salmonella typhimurium TA1537 assessed as induction of >= 3 fold increase in revertant colonies at 1.5 to 1000 ug/well in absence of S9 fraction by Ames test; assay type: toxicity; settings: salmonella enterica subsp. enterica serovar typhimurium
In short: (§1)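 Ames test with S. typhimurium TA98 and TA1537, with and without S9 mix. A positive call required a ≥ 2-fold (TA98) or ≥ 3-fold (TA1537) rise in mean revertant colonies over the concurrent negative/solvent control.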

[2] = target: T1, Protein deacetylase HDAC6 (Mus musculus) (UniProt Q9Z2V5); assay: Inhibition of HDAC6 in mouse SM1 cells assessed as reduction in IL-6 stimulated STAT3 phosphorylation at Y705 residue at 5 uM pretreated for 1 hr followed by IL-6 stimulation for overnight by western blot analysis; assay type: cell-based
T1 sequence (whole entry): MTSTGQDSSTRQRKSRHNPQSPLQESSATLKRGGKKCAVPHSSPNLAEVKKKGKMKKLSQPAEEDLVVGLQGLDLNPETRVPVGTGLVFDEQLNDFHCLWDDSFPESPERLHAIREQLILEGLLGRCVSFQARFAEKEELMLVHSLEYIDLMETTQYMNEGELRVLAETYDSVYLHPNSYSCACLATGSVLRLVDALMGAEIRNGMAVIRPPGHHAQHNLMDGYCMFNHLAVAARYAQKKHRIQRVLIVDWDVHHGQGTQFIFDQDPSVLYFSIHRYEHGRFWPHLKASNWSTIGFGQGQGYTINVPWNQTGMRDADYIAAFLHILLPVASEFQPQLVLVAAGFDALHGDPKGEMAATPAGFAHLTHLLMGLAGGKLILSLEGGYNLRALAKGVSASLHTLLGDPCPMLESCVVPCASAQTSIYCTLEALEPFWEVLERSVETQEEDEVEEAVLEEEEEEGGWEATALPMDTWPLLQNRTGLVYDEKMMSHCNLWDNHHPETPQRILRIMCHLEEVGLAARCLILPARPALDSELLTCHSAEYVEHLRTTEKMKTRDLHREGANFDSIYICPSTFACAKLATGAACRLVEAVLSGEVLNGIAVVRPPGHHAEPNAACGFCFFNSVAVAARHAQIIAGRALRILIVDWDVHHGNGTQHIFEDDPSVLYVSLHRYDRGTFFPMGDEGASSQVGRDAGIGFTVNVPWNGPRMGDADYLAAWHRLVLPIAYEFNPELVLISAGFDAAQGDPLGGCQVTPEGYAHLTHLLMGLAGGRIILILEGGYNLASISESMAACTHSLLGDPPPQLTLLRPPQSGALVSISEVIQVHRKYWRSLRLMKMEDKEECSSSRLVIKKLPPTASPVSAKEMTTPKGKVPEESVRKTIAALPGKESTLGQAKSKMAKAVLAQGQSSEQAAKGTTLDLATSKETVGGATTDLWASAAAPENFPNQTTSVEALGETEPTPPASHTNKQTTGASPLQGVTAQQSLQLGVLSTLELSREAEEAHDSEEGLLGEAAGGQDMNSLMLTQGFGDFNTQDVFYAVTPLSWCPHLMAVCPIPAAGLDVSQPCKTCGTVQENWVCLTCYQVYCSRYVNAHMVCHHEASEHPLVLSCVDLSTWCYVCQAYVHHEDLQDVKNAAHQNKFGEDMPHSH
In short: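 SM1 cells pretreated with 5 µM compound, then IL-6 overnight. Lysed in RIPA buffer with protease and phosphatase inhibitors, sonicated, protein quantified by BCA. Immunoblot for PD-L1 and STAT3 Y705 phosphorylation.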

[3] = system: Mus musculus; assay: Antitumor immunity against mouse SM1 cells implanted in flank of immunocompetent C57BL/6 mouse assessed as infiltration of intratumoral CD4+ cells at 25 mg/kg, ip administered 1 week post-implantation by flow cytometry; assay type: functional, organism-based
[4] = target: T1, Protein deacetylase HDAC6 (Mus musculus); assay: Inhibition of HDAC6 in mouse SM1 cells assessed as increase in acetylated alpha-tubulin level at 5 to 10 uM after 24 hrs by Western blot analysis; assay type: cell-based
[5] = Mutagenicity in Salmonella typhimurium TA1537 assessed as induction of >= 3 fold increase in revertant colonies at 1.5 to 1000 ug/well in presence of S9 fraction by Ames test; assay type: toxicity, subcellular; settings: salmonella enterica subsp. enterica serovar typhimurium; in short: as §1
[6] = Half life in human liver microsomes in presence of NADPH; assay type: ADME, Microsome
In short: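 Liver microsomal stability in mouse and human microsomes with NADPH; half-life in minutes.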

[7] = Cytotoxicity against mouse SM1 cells at 0.1 to 25 uM by ApoTox-Glo triplex assay; assay type: cell-based
In short: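 SM1 cells treated with HDAC inhibitors, with pan-HDACi and assay controls on every plate. ApoTox-Glo triplex readout: viability fluorescence 400Ex/505Em, cytotoxicity fluorescence 485Ex/520Em, then caspase 3/7 reagent read by luminescence for apoptosis.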

[8] = system: Mus musculus; assay: Antitumor activity against mouse SM1 cells implanted in flank of immunocompetent C57BL/6 mouse assessed as reduction in tumor growth at 25 mg/kg, ip administered 1 week post-implantation measured for 18 days; assay type: functional, organism-based
In short: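 SM1 cells passaged in vivo mouse to mouse at least five times; 1.0 × 10^6 cells in 100 µL PBS injected subcutaneously into female C57BL/6 mice 4-6 weeks old, 10 per group. Treatment ip 25 mg/kg or 100 µL PBS vehicle, five days a week until control tumors reached maximum size. Tumor volume from calipers as L × W2/2.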

[9] = system: Mus musculus; assay: Antitumor immunity against mouse SM1 cells implanted in flank of immunocompetent C57BL/6 mouse assessed as infiltration of intratumoral CD8+ cells at 25 mg/kg, ip administered 1 week post-implantation by flow cytometry; assay type: functional, organism-based

inhibition [2]: Active
inhibition [4]: Active
half-life [6]: 2.25 h
SMILES: O=C(NCCc1cc(C(=O)NO)no1)c1ccc(Cl)c(Cl)c1
Activity [1]: Non-Toxic
Activity [3]: inactive
Activity [5]: Non-Toxic
Activity [7]: Non-Toxic
inhibition [8]: Active
Activity [9]: Active
